Measurements from ChEMBL document CHEMBL2311453, “Tetrahydropyrroloquinolinone type dual inhibitors of aromatase/aldosterone synthase as a novel strategy for breast cancer patients with elevated cardiovascular risks” (J Med Chem, 2013).

Tests used:
V79MZh = assay: Selectivity factor, ratio of IC50 for human CYP11B1 to IC50 for human CYP11B2 expressed in hamster V79MZh cells; format: cell-based
Summary of the method: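 SF calculated as IC50(CYP11B1)/IC50(CYP11B2). Both IC50s come from V79MZh hamster fibroblasts expressing the human enzyme, with [1,2-³H]-11-deoxycorticosterone at 100 nM as substrate.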

[1] = biological target: T1, Cytochrome P450 11B2, mitochondrial (Homo sapiens, UniProt P19099); assay: Inhibition of human CYP11B2 expressed in hamster V79MZh cells using [1,2-3H]-11-deoxy-corticosterone as substrate; format: cell-based
T1 sequence (P19099 whole entry): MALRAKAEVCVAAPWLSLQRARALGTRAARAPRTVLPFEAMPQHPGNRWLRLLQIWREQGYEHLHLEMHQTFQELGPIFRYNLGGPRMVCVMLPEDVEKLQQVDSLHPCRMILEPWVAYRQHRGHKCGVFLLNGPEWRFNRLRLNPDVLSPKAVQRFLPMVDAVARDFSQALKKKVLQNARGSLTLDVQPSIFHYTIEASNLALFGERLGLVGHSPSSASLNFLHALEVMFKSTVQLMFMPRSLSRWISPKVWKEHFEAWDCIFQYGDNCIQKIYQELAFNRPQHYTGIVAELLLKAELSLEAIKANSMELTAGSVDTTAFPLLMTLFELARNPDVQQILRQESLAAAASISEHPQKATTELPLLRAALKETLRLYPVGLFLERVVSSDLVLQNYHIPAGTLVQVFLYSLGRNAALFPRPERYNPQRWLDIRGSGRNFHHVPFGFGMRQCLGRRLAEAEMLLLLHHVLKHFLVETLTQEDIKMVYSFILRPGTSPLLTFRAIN
Summary of the method: (§1)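 V79MZh hamster fibroblasts stably expressing human CYP11B1 or CYP11B2, incubated with [1,2-³H]-11-deoxycorticosterone (100 nM) and inhibitor at varying concentrations. IC50 taken as mean of at least three experiments (relative SD under 25%).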

[2] = biological target: T2, Cytochrome P450 11B1, mitochondrial (Homo sapiens, UniProt P15538); assay: Inhibition of human CYP11B1 expressed in hamster V79MZh cells using [1,2-3H]-11-deoxy-corticosterone as substrate; format: cell-based; summary of the method: as §1
T2 sequence (P15538 whole entry): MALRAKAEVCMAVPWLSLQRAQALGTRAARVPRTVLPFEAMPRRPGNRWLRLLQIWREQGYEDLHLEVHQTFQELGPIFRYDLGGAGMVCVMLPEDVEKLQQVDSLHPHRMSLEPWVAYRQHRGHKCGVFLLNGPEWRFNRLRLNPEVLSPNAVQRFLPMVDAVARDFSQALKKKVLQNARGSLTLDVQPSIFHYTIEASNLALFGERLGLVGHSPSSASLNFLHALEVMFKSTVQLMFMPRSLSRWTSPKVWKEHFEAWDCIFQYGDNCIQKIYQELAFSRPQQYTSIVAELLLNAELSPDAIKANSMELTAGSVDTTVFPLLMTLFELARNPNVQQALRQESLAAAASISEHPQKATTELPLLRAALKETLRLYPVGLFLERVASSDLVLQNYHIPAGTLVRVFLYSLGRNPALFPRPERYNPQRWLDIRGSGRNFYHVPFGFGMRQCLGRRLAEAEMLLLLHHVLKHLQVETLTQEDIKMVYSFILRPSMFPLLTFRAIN

Aromatase = biological target: T3, Aromatase (Homo sapiens, UniProt P11511); assay: Inhibition of human CYP19 using [1beta-3H]androstenedione as substrate by 3H2O method
T3 sequence (P11511 whole entry): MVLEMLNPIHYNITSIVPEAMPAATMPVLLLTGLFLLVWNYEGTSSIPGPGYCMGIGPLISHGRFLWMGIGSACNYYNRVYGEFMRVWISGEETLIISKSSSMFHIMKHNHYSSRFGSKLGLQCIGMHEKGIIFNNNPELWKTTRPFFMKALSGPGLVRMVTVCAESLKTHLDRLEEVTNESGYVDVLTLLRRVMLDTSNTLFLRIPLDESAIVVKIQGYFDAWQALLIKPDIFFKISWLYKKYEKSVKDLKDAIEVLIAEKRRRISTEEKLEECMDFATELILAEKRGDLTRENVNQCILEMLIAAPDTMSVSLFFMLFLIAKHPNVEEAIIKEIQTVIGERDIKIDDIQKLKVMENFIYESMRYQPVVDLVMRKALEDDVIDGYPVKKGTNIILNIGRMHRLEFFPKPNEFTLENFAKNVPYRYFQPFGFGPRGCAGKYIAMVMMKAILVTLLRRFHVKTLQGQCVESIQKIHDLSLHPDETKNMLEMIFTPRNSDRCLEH

CYP17 = biological target: T4, CYP17 (Homo sapiens, UniProt P05093); assay: Inhibition of human CYP17 expressed in Escherichia coli using progesterone as substrate at 2 uM; conditions: probe progesterone
T4 sequence (P05093 whole entry): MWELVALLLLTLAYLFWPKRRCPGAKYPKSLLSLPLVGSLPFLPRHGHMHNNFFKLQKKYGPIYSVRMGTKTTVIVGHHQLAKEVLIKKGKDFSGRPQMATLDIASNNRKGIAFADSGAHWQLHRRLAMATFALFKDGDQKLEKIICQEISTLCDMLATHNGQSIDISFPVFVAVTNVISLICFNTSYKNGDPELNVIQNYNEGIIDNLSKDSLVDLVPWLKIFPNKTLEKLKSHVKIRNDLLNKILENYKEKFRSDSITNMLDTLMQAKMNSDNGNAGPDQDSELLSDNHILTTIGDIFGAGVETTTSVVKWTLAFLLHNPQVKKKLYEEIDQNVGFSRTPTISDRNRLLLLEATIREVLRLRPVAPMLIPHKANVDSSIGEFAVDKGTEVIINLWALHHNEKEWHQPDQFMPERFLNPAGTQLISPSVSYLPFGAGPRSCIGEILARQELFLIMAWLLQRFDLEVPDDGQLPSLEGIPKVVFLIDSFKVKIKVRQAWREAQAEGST
Summary of the method: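 Enzyme source was the 90000g sediment of E. coli coexpressing human CYP17 and cytochrome P450 reductase. Progesterone substrate at 25 μM, NADPH cofactor, inhibitor at 2 μM. Percent inhibition is the mean of at least two experiments (SD under 10%).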

CYP19 (aromatase) = biological target: T5, CYP19 (aromatase) (Homo sapiens, UniProt P11511); assay: Inhibition of human CYP19 using [1beta-3H]androstenedione as substrate at 500 nM by 3H2O method; conditions: probe [1beta-3H]androstenedione
T5 sequence (P11511 whole entry): T3 sequence (P11511 whole entry)
Summary of the method: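 Human placental microsomes as CYP19 source. [1β-³H]androstenedione substrate at 500 nM, activity read by ³H₂O release. IC50 is the mean of at least three experiments (relative SD under 25%).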

SMILES | IC50 [1] | IC50 [2] | IC50 (Aromatase) | inhibition at 2 µM (CYP17) | inhibition at 500 nM (CYP19 (aromatase)) | Ratio IC50 (V79MZh)
Cc1cccc(C(c2cccnc2)c2cc3c4c(c2)CCN4C(=O)CC3)c1 (centres undefined) | > 5000 nM | 1220 nM | > 5000 nM | – | – | < 0.2
COc1ccccc1C(c1cccnc1)c1cc2c3c(c1)CCN3C(=O)CC2 (centres undefined) | > 5000 nM | 2270 nM | 3660 nM | – | – | < 0.3
C=C(c1ccncc1)c1cc2c3c(c1)CCN3C(=O)CC2 | 96 nM | 1230 nM | 565 nM | 17% | – | 13
N#Cc1ccc(C2CCCc3cncn32)cc1 (centres undefined) [FADROZOLE] | – | – | – | < 3% | – | –
COc1cccc(C(c2ccncc2)c2cc3c4c(c2)CCN4C(=O)CC3)c1 (centres undefined) | 139 nM | 2540 nM | 59 nM | 50% | – | 18
O=C1CCc2cc(C(c3ccncc3)C3CCCCC3)cc3c2N1CC3 (centres undefined) | 1290 nM | > 5000 nM | 74 nM | – | – | > 4
O=C1CCc2cc(C(c3ccccc3)c3ccncc3)cc3c2N1CC3 (centres undefined) | 390 nM | 5400 nM | 880 nM | – | – | 14
COc1ccc(C(c2ccncc2)c2cc3c4c(c2)CCN4C(=O)CC3)cc1 (single isomer, unassigned; (+)) [listing 1 of 2 here] | 46 nM | 1690 nM | 273 nM | – | – | –
CC(c1cccnc1)c1cc2c3c(c1)CCN3C(=O)CC2 (centres undefined) | 37 nM | 4 nM | > 5000 nM | < 3% | – | 0.1
O=C1CCc2cc(C(O)c3ccncc3)cc3c2N1CC3 (centres undefined) | 563 nM | 347 nM | > 5000 nM | < 3% | – | 0.6
COc1ccccc1C(c1ccncc1)c1cc2c3c(c1)CCN3C(=O)CC2 (centres undefined) | 128 nM | 276 nM | 81 nM | 33% | – | 2.2
CC(c1ccncc1)c1cc2c3c(c1)CCN3C(=O)CC2 (centres undefined) | 74 nM | 140 nM | 1500 nM | – | – | 1.9
O=C1CCc2cc(C(c3ccc(F)cc3)c3cccnc3)cc3c2N1CC3 (centres undefined) | 587 nM | 78 nM | 140 nM | – | – | 0.1
COc1ccc(C(c2ccncc2)c2cc3c4c(c2)CCN4C(=O)CC3)cc1 (single isomer, unassigned; (-)) [listing 2 of 2 here] | – | – | – | – | – | 6.9
COc1ccc(C(c2ccncc2)c2cc3c4c(c2)CCN4C(=O)CC3)cc1 (single isomer, unassigned; (+)) [listing 2 of 2 here] | – | – | – | – | – | 37
C=C(c1cccnc1)c1cc2c3c(c1)CCN3C(=O)CC2 | 468 nM | 41 nM | > 5000 nM | < 3% | – | 0.1
COc1ccc(C(c2ccncc2)c2cc3c4c(c2)CCN4C(=O)CC3)cc1 (stereo in doubt; 3k) [listing 1 of 2 here] | – | – | – | – | – | 16
O=C1CCc2cc(C(c3ccncc3)c3cccc(Cl)c3)cc3c2N1CC3 (centres undefined) | 51 nM | 646 nM | 19 nM | 58% | – | 13
O=C1CCc2cc(C(c3cccnc3)c3cccc(Cl)c3)cc3c2N1CC3 (centres undefined) | > 5000 nM | 36 nM | 1350 nM | – | – | < 0.1
O=C1CCc2cc(C(c3ccncc3)c3cccc(F)c3)cc3c2N1CC3 (centres undefined) | 88 nM | 532 nM | 74 nM | – | – | 6

The next lines start with results.

IC50 [1] | IC50 [2] | IC50 (Aromatase) | inhibition at 2 µM (CYP17) | inhibition at 500 nM (CYP19 (aromatase)) | SMILES | Ratio IC50 (V79MZh)
> 5000 nM | 750 nM | > 5000 nM | – | – | O=C1CCc2cc(C(O)c3cccnc3)cc3c2N1CC3 (centres undefined) | < 0.1
85 nM | 745 nM | 105 nM | 43% | – | O=C1CCc2cc(C(O)(c3ccccc3)c3ccncc3)cc3c2N1CC3 (centres undefined) | 8.8
1580 nM | > 5000 nM | 246 nM | – | – | O=C1CCc2cc(C(c3ccncc3)c3cc(C(F)(F)F)cc(C(F)(F)F)c3)cc3c2N1CC3 (centres undefined) | > 3
750 nM | 1420 nM | 889 nM | – | – | CC(C)C(c1ccncc1)c1cc2c3c(c1)CCN3C(=O)CC2 (centres undefined) | 1.9
32 nM | 92 nM | 55 nM | 60% | – | O=C1CCc2cc(C(c3ccncc3)c3ccc(Cl)cc3)cc3c2N1CC3 (centres undefined) | 2.9
74 nM | 16 nM | 3340 nM | < 3% | – | O=C1CCc2cc(Cc3cccnc3)cc3c2N1CC3 | 0.2
74 nM | 511 nM | 92 nM | – | – | COc1ccc(C(c2ccncc2)c2cc3c4c(c2)CCN4C(=O)CC3)cc1 (single isomer, unassigned; (-)) [listing 1 of 2 here] | –
1.1 nM | 715 nM | – | – | 18% | O=C1CCc2cc(-c3cccnc3)cc3c2N1CC3 | 650
56 nM | 88 nM | 116 nM | 55% | – | O=C1CCc2cc(C(c3ccncc3)c3ccc(F)cc3)cc3c2N1CC3 (centres undefined) | 1.6
132 nM | 68 nM | 2130 nM | – | – | O=C1CCc2cc(C(c3ccccc3)c3cccnc3)cc3c2N1CC3 (centres undefined) | 0.5
52 nM | 810 nM | 124 nM | 53% | – | COc1ccc(C(c2ccncc2)c2cc3c4c(c2)CCN4C(=O)CC3)cc1 (stereo in doubt; 3k) [listing 2 of 2 here] | –
1420 nM | 2620 nM | – | 7% | – | N#Cc1ccc(C(c2ccc(C#N)cc2)n2cncn2)cc1 [LETROZOLE] | –
41 nM | 1340 nM | 32 nM | 46% | – | Cc1cccc(C(c2ccncc2)c2cc3c4c(c2)CCN4C(=O)CC3)c1 (centres undefined) | 33
204 nM | 224 nM | 2130 nM | 8% | – | O=C1CCc2cc(Cc3ccncc3)cc3c2N1CC3 | 1.1
